In ChEMBL document CHEMBL1129385, “Aspartic acid conjugates of 2-(3,4-dichlorophenyl)-N-methyl-N-[(1S)-1(3-aminophenyl)-2-(1-pyrrolidi nyl) ethyl]acetamide: kappa opioid receptor agonists with limited access to the central nervous system” (J Med Chem, 1996):

Experiments:
[1] = test system: Mus musculus; test: Compound was evaluated for Antinociceptive potencies in mice for in vivo activity Mouse abdominal stretch assay by icv administration; format: functional; conditions: Abdomen, central
[2] = test system: Mus musculus; test: Peak time for Antinociception Tail-flick(min) by icv administration in mice.; format: functional
[3] = species on record: Cavia porcellus; test: Compound was tested for their agoinst potencies on the electrically stimulated Guinea pig ileal longitudinal muscle preparation.; format: functional; conditions: Muscle tissue
[4] = test system: Mus musculus; test: Compound was evaluated for Antinociceptive potencies in mice for in vivo activity in mouse tail-flick by icv administration; format: functional; conditions: central
[5] = test system: Mus musculus; test: Peak time for Antinociception writhing(min) by icv administration in mice.; format: functional
[6] = test system: Mus musculus; test: Peak time for Antinociception Tail-flick(min) by iv administration in mice.; format: functional
[7] = test system: Mus musculus; test: Compound was evaluated for Antinociceptive potencies in mice for in vivo activity in mouse tail-flick by iv administration; format: functional
[8] = species on record: Mus musculus; test: Compound was tested for their agoinst potencies on the electrically stimulated mouse vas deferens.; format: functional
[9] = test system: Mus musculus; test: Peak time for Antinociception writhing(min) by iv administration in mice.; format: functional
[10] = test system: Mus musculus; test: Compound was evaluated for Antinociceptive potencies in mice for in vivo activity in Analgesic activity in the second phase of the mouse formalin assay by iv administration; format: functional
[11] = molecular target: Mu-type opioid receptor (Cavia porcellus, UniProt P97266); test: Compound was tested for the binding affinity and selectivity by competitive inhibition of radioligands on opioid Mu receptor in guinea pig brain membranes; format: cell membranes, Membrane
How it was run: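 Competition binding in guinea pig brain membranes for μ opioid sites against 2 nM [³H]DAMGO, using a modified Werling method. Ki values are arithmetic means of three experiments.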

[12] = molecular target: T1, Kappa-type opioid receptor (Cavia porcellus, UniProt P41144); test: Compound was tested for the binding affinity and selectivity by competitive inhibition of radioligands on opioid kappa receptor in guinea pig brain membranes; format: cell membranes, Membrane
How it was run: (§1)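 Competition binding in guinea pig brain membranes for κ opioid sites against 1 nM [³H]U69,593, using a modified Werling method. Ki values are arithmetic means of three experiments.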

[13] = molecular target: T1, Kappa-type opioid receptor; test: Compound was tested for the binding affinity and selectivity by competitive inhibition of radioligands on Opioid receptor kappa 1 in guinea pig brain membranes; format: cell membranes, Membrane; how it was run: as §1

SMILES: CN(C(=O)Cc1ccc(Cl)c(Cl)c1)[C@H](CN1CCCC1)c1cccc(NC(=O)C[C@H](N)C(=O)O)c1
- ED50 [1]: 0.011 µmol/kg
- Time [2]: 30 min
- IC50 [3]: 0.55 nM
- ED50 [4]: 0.502 µmol/kg
- Time [5]: 30 min
- Time [6]: 30 min
- ED50 [7]: 5.12 µmol/kg
- IC50 [8]: 6.36 nM
- Time [9]: 10 min

SMILES: CN(C(=O)Cc1ccc(Cl)c(Cl)c1)[C@H](CN1CCCC1)c1cccc(NC(=O)[C@@H](N)CC(=O)O)c1
- ED50 [10]: 0.01 µmol/kg
- ED50 [1]: 0.0068 µmol/kg
- Time [2]: 30 min
- IC50 [3]: 0.84 nM
- ED50 [4]: 0.335 µmol/kg
- Ki [11]: 462 nM
- Time [5]: 10 min
- Time [6]: 20 min
- ED50 [7]: 0.85 µmol/kg
- IC50 [8]: 2.49 nM
- Ki [12]: 0.34 nM
- Time [9]: 10 min

SMILES: CN(C(=O)Cc1ccc(Cl)c(Cl)c1)[C@H](CN1CCCC1)c1cccc(NC(=O)[C@H](N)CC(=O)O)c1
- ED50 [10]: 1.05 µmol/kg
- Ki [13]: 1.2 nM
- ED50 [1]: 0.046 µmol/kg
- IC50 [3]: 4.59 nM
- Ki [11]: 280 nM
- Time [5]: 10 min
- IC50 [8]: 4.06 nM
- Time [9]: 10 min
